# An excerpt weighted towards active compounds, which were near 2.3% of everything screened.
# T cruzi repl: inhibitors of intracellular T. cruzi growth, primary screen, luminescence, NIH3T3 host cells; T. cruzi beta-gal in NIH3T3, 90 h; inhibition, % (no concentration beside the values); 1.4% of 300,000 active; AID 1885, 2009;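 active = mean inhibition across valid replicates above about 55%, limit read from the data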;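 also: signal also drops with host cell toxicity which is not excluded here; 0% = plate median of DMSO wells and 100% = zero luminescence signal; higher percent means less beta-gal luminescence so fewer parasites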
#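 compound dosing = single 50 nL compound addition per well in DMSO | material = NIH/3T3 host cells with β-galactosidase reporter T. cruzi | input = 5,000 host fibroblasts per well | timing = ≥90 h infection period, 3 h prior cell attachment | read-out basis = percent inhibition of parasite-derived β-gal signal | detection = GalScreen β-gal luminescence, detergent lysis, 60 min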
# HIF activator: HIF pathway transcriptional activators, primary screen, cell-based, U2OS HRE-luciferase, luminescence; 0.32% of 300,000 active; AID 1910, 2009; activation, % at 7.5 µM (by protocol); U2OS HRE-luciferase reporter; normalized: DMSO 0%, desferrioxamine 100%;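 active = mean activation of at least 10% of the iron chelator positive control signal, with at least half of replicates also reaching 10%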
# Bfl-1 A1 inh: caspase 3/7 activation in MEF A1-2A-BIM cells, primary screen, A1 inhibitor project, cell-based, luminescence, HTS; Caspase-Glo 3/7 luminescence, 3 h; percent of clofoctol response, vehicle zero; caspase activation, % (concentration not given with the values); 0.066% of 330,000 active;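 active = over half of replicate activation scores above 10%, or exactly half above 10 with the replicate mean above 10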
# Beta cell apopt: inhibitors of cytokine-induced beta cell apoptosis, primary screen, luminescence; INS-1E cytokine-induced death, ATP luminescence, 48 h; percent of positive-control rescue, neutral wells zero; protection from apoptosis, % (no concentration beside the values); 0.8% of 300,000 active; AID 435005, 2010;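 active = Every replicate reaches about 75%, or at least half do and their mean reaches it too, limit read from the data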;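 also: 0% = cytokine-treated negative control wells and 100% = positive control rescue; higher means more ATP so stronger rescue from cytokine killing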
# KLF5 inh: KLF5 expression inhibitors, primary screen, DLD-1 cells, luminescence; inhibition, % at 5 µM; DLD-1 KLF5 promoter-luciferase reporter; AID 1700, 2009; 0.23% of 290,000 active;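 active = inhibition above a per-plate limit of that plate's mean compound inhibition plus 3 SD, cut at about 60% in these data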;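 also: 0% = DMSO wells and 100% = LY294002 at 200 µM; higher means less KLF5 promoter-driven luciferase light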
# KLF5 confirm: KLF5 expression inhibitors, confirmation, DLD-1 cells, luminescence; DLD-1 KLF5 promoter firefly luciferase reporter; AID 1834, 2009; 79% of 610 active; inhibition, % at 4 µM; shares compounds with KLF5 inh;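 active = inhibition above a set limit taken from the earlier primary screen, cut at about 63% in these data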;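 also: 0% = DMSO wells and 100% = LY294002 at 200 µM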
# IEC-6 tox trip: cytotoxicity in rat IEC-6 cells, cytotoxicity control for KLF5 inhibitor project, cell-based, luminescence, triplicate | AID 1905, 2009 | 56% of 610 active | IEC-6 rat intestinal cells, viability luminescence | inhibition, % at 4 µM | shares compounds with KLF5 inh; in the data active = inhibition above about 23%;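 also: cells exposed to compounds for 48 hours before viability read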
# * = called active by the depositor; u = inconclusive; x = no result given.
SMILES,T cruzi repl,HIF activator,Bfl-1 A1 inh,Beta cell apopt,KLF5 inh,KLF5 confirm,IEC-6 tox trip
O=C(NCc1ccc(Cl)s1)C1CCC(=O)N(CCc2ccccn2)C1 (stereo unspecified),-21,1,0,-4,-10,x,x
COc1ccc(C(=O)N/N=C/c2cc(Br)ccc2O)cc1OC,56*,40*,0,104*,68*,92*,-3
COc1cccc(N2CCN(C(=O)c3ccc(CS(=O)c4ccc(C)cc4)o3)CC2)c1 (stereo unspecified),-16,0,1,16,74*,92*,85*
Cc1ccc(S(=O)(=O)Nc2cc(C)cn(Cc3ccc(F)cc3)c2=O)cc1,-4,0,2,6,3,x,x
CC(=O)c1ccc(Nc2nc(N3CCOCC3)nc(N3CCOCC3)n2)cc1,15,0,1,5,-14,x,x
O=C(O)c1ccc(N=Nc2c(O)ccc3ncccc23)cc1,-4,-1,-9,47,87*,15,14
CNC(=O)NCC12CC3CC(CC(C3)C1)C2,4,0,-1,-10,1,x,x
Cc1cccc2sc(NC(=O)c3cccc(S(=O)(=O)N4CCc5ccccc54)c3)nc12,34,-1,0,14,-8,x,x
CCOCCOC(=O)c1[nH]c2c(c1C)C(=O)CC(c1ccccc1)C2 (stereo unspecified),19,1,1,42,78*,87*,66*
COC(=O)c1c(N)sc(C(=O)NCCc2ccccc2)c1C,6,-2,-9,8,93*,85*,-2
COc1ccc(OCC(=O)N2CCC(n3nccc3NC(=O)C3CC3)CC2)cc1,-7,0,-1,-5,10,x,x
CC(Oc1ccc(F)cc1)C(=O)Nc1ccccc1C(=O)N1CCCCC1 (stereo unspecified),x,x,1,-3,x,x,x
O=C(N/N=C/c1cc(Cl)cc(Cl)c1O)c1ccncc1,u,29*,-1,51,77*,35,7
COc1cc(-c2noc(C)c2-c2ccc(N(C)C)nc2)cc(OC)c1OC,29,3,0,42,76*,85*,82*
COc1cc(/C=N/NC(=O)/C(=C/c2ccccc2)CCO)ccc1O,-2,-1,2,-6,-12,x,x
COc1ccc(/C=N\NC(=O)c2c(C)nc3ccc(Br)cn23)cc1,-15,0,1,11,65*,75*,53*
CCOC(=O)C1CCCN(C/C=C/c2ccccc2)C1 (stereo unspecified),0,-2,2,-10,-48,x,x
COc1ccc(C(=O)NN(C)c2nc(C(F)(F)F)nc3ccccc23)cc1,-3,0,-1,53,82*,96*,81*
Cc1ccc(C(=O)C[n+]2ccc3ccccc3c2)cc1,22,1,0,3,-41,x,x
O=C(N/N=C/c1ccccc1O)c1ccc2c(c1)OCO2,0,9.7*,-6,95*,72*,4,12
c1ccc(CNCCC(Cc2ccccc2)c2ccco2)cc1 (stereo unspecified),2,0,-1,-11,7,x,x
CC1CCCC(C)N1C(=O)COC(=O)c1cccs1 (stereo unspecified),x,x,u,-5,x,x,x
CN=c1scc(-c2ccccc2F)n1/N=C/c1ccc[nH]1,44,-4,-8,8,94*,106*,2
Cc1ccc2c(c1)COc1c3ccc(C(=O)O)cc3nn1-2,19,-2,-7,11,92*,9,-7
COc1cccc(/C=N/Nc2ccc(C(=O)O)cc2)c1O,3,-7,-13,21,100*,111*,-7
SMILES,T cruzi repl,HIF activator,Bfl-1 A1 inh,Beta cell apopt,KLF5 inh,KLF5 confirm,IEC-6 tox trip
O=C(N/N=C/c1ccc(Cl)cc1Cl)c1ccncc1,-4,-2,-1,2,-29,x,x
CC(C)Oc1ccccc1C1CC(=O)Nc2cc3c(cc21)OCO3 (stereo unspecified),31,0,1,34,87*,83*,64*
Cc1cc(Br)cc(/C=N/NC(=O)c2ccc3c(c2)OCO3)c1O,24,13*,1,88*,70*,61,15
Cc1ccc(S(=O)(=O)c2cn(C)c3cc(N4CCOCC4)c(F)cc3c2=O)cc1,-3,0,0,-1,-7,x,x
COc1ccc(C2C(O)C(c3c[nH]c4ccccc34)=NN2C(=O)CCl)cc1 (stereo unspecified),32,-5,8.0*,129*,102*,99*,101*
CC(C)(C)OC(=O)NCCCCCNC(=O)c1[nH]cnc1C(=O)Nc1ccon1,x,x,0,-1,x,x,x
Cc1ccc(-n2nc3c(N4CCC(C(=O)N5CCCCCC5)CC4)nnc(C)c3c2C)cc1,42,-1,0,6,12,x,x
O=C(NC1=NCCS1)C1COc2ccccc2O1 (stereo unspecified),9,-2,-7,-20,69*,71*,-8
O=S1(=O)N[C@H](c2ccccc2)C[C@H](c2ccc(C(F)(F)F)cc2)O1,8,0,1,2,-29,x,x
COc1cc(C(=O)N/N=C/c2cc([N+](=O)[O-])cs2)cc(OC)c1OC,-45,-1,2,27,79*,76*,59*
Cc1ccc(-n2c(-c3ccc(Br)cc3)c[n+]3c2CCc2ccc4cccnc4c2-3)cc1,60*,-1,0,133*,69*,111*,50*
O=C(CC1CC2CCC1C2)N1CCN(S(=O)(=O)c2ccccc2[N+](=O)[O-])CC1 (stereo unspecified),x,x,0,-4,x,x,x
COc1ccc(C(=O)NCc2cccnc2)cc1,-12,0,0,-11,-21,x,x
Cc1ccc(SCC(=O)OC(C)C(=O)NCc2ccccc2)cc1C (stereo unspecified),-3,0,0,-11,x,x,x
CCN(CC)S(=O)(=O)c1cc(NC(=O)c2cc([N+](=O)[O-])ccc2N2CCOCC2)ccc1C,19,-1,1,x,-17,x,x
CC(=O)NC(c1cccc([N+](=O)[O-])c1)c1ccc2cccnc2c1O (stereo unspecified),52,231*,0,97*,62*,96*,80*
Cc1ccc(Sc2c(CO)c(-c3ccccc3)nn2C)cc1,-20,0,0,34,72*,84*,56*

# Screening results deposited in PubChem BioAssay by several laboratories.
